According to PubChem BioAssay:
Active and inactive are the calls of the source.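 Rule for the calls, unless noted: active = fluorescence slope after compound addition differing from the mean of all screened samples at 99.7% confidence, in either direction; inactive = the rest.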

What was measured:
[1] = inhibitors of TNFa-induced NFkB p65 translocation, primary screen, imaging, HUVEC, MLSMR starter and 10KST1 sets (AID 438;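 active = inhibition above 20% together with a positive visual image hit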;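 note: compound added about 3h40 before a 20 min TNFalpha stimulation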;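 for inhibition: signal is the nuclear over cytoplasmic p65 intensity ratio per well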); conditions: HUVEC TNFa-induced p65 nuclear translocation; cell count: measured here: nuclei count (cytotoxicity indicator), at 2.08 µM; inhibition: at 2 µM, stronger effect = higher value, 0% TNFa-plus-vehicle, 100% no-TNFa wells
[2] = reduction of polyQ htt aggregates in cells – imaging, exon1htt(103Q)mCFP cells, high-content imaging, primary screen (AID 483;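 active = visual image review flags a hit and inhibition of aggregation exceeds 20%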;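 note: compound exposure lasted 3 days before fixation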;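 for nuclei count: percent of the per-plate median nuclei count of sample wells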); conditions: exon1htt(103Q)mCFP cell line, aggregate imaging, at 2 µM; inhibition of aggregation: stronger effect = higher value; nuclei count: measured here: cell count, toxicity
[3] = endothelial E-selectin expression blockers – imaging, HUVEC, immunofluorescence, MLSMR starter and 10KST1 sets, primary screen (AID 487;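 active = visually confirmed hit in the image check and inhibition above 20%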;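 for inhibition: signal is fraction of cell area covered by stained E-selectin grains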;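 for nuclei count: 100% = median nuclei count of all wells on the same plate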); conditions: HUVEC TNFalpha-induced E-selectin immunofluorescence imaging, at 2 µM; inhibition: stronger effect = higher value; nuclei count: measured here: cell number, toxicity
[4] = molecular target: Voltage-gated potassium channel subunit beta-2 (Rattus norvegicus) (UniProt P62483); assay: inhibitors of rat Kvbeta2 reductase activity – biochemical, NADPH fluorescence, primary screen (AID 622;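 active = fluorescence slope higher than the sample average by over 3 SD, cut at about -0.22 in these data, passing the limit was not always enough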;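 note: slope of raw intensity against log time taken from 70 to 1610 s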); conditions: recombinant KvBeta, 4-cyanobenzaldehyde reduction, at 10 µM, stronger effect = higher value
[5] = molecular target: Voltage-gated potassium channel subunit beta-2 (Rattus norvegicus) (UniProt P62483); assay: enhancers of rat Kvbeta2 NADPH turnover – biochemical, NADPH fluorescence, primary screen (AID 623;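 active = NADPH fluorescence slope more negative than the mean of all samples by about 3 SD, 99.7% confidence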;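 note: fluorescence intensity change per second fitted from 20 to 320 s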); conditions: Recombinant KvBeta, NADPH fluorescence decrease slope, 10 min; at 10 µM; stronger effect = lower value
[6] = molecular target: Alpha-2C adrenergic receptor (Homo sapiens) (UniProt P18825); assay: compounds altering alpha2C-coupled GIRK flux – cell-based, HEK293 alpha2C/GIRK1/2, thallium flux, primary screen (AID 624); conditions: thallium flux BTC fluorescence, at 10 µM, actives lie on both sides;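 note: slope of fluorescence ratio to pre-addition baseline per second over 15 to 24 s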
[7] = inhibitors of larval lipid processing in zebrafish, primary screen, whole organism, PED6 fluorescence, gall bladder and intestine (AID 686;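 active = a full or partial loss of lipid-probe fluorescence in the fish gall bladder, intestine or both, judged by eye; inactive = no fluorescence loss, or compound toxic to the fish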;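 note: larvae 5 to 7 days old with five fish per well; signal comes from phospholipase A2 cleavage of quenched PED6 carried via bile; overnight exposure to compound and PED6 before scoring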); conditions: Zebrafish larvae PED6 lipid processing, fluorescence scoring; screened at 20 µM (by protocol)
How it was run: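 Test system – live zebrafish larvae aged 5-7 days, whole organism · Buffer or medium – E3 fish medium · Reagent – quenched phospholipase substrate PED6, 100 nM final, ingested by larvae · Doses – 20 µM single dose · Incubation – overnight compound and PED6 incubation · Technique – visual fluorescence microscopy scoring of gall bladder, gut · Read-out basis – visual per-well fluorescence inhibition score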

[8] = blockers of RIG-like receptor reporter activation – cell-based, Sendai virus stimulus, luciferase, 10K MLSCN set, TLR/RLR signaling modifier project, primary screen (AID 602276;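 active = inhibition at or above 50% at 10 µM; inactive = inhibition below 50%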;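 note: firefly luciferase from ISG56 promoter only with Renilla not read in this screen; 0% = Sendai virus plus DMSO and 100% = medium plus DMSO without virus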); conditions: HEK293 RL24 IRF3 luciferase reporter, at 10 µM, stronger effect = higher value
[9] = TLR3 IRF3 reporter activation blockers – cell-based, poly I:C stimulus, luciferase, 10K MLSCN set, primary screen (AID 602277;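 active = inhibition of the reporter signal at or above 50%; inactive = inhibition below 50%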); conditions: HEK293-TLR3 RL24 IRF3 luciferase reporter, at 10 µM, stronger effect = higher value

Alpha-2C adrenergic receptor (Homo sapiens), sequence (P18825 whole entry, looked up): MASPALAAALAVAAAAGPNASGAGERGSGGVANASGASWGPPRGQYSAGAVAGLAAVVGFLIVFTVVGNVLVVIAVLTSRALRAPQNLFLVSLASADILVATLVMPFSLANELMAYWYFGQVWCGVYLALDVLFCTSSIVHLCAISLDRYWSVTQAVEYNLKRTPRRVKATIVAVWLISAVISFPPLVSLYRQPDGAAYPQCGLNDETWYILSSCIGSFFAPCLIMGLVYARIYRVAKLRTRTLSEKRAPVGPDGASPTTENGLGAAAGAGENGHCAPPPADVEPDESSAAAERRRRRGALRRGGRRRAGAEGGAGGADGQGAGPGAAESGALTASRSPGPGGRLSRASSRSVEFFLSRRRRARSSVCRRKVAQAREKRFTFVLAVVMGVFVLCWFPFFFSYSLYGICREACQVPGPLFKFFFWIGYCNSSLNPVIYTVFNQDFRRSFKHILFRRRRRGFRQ
Voltage-gated potassium channel subunit beta-2 (Rattus norvegicus), sequence (P62483 whole entry, looked up): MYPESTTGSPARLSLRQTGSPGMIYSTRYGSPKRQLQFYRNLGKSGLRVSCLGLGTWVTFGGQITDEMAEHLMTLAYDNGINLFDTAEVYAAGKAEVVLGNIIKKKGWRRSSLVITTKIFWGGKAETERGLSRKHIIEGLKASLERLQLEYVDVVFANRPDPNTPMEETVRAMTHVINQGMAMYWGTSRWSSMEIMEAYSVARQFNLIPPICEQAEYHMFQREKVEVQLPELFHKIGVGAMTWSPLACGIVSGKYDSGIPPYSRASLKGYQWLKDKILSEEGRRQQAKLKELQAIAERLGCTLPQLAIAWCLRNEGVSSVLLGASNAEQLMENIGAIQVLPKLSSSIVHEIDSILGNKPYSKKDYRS

Cc1cc(NC(=O)Cc2c(F)cccc2Cl)no1
99.9%: nuclei count [2]
586: cell count [1]
94.3%: nuclei count [3]
inactive: inhibition [1] -1.1% | inhibition of aggregation [2] -15.9% | inhibition [3] 34.2% | fluorescence slope [4] -0.44 | NADPH fluorescence slope [5] -2.5e-05 | slope [6] 0.00621 | outcome [7] | inhibition [8] 14.4% | inhibition [9] 19.6%

COC(=O)Cc1cc(=O)n(-c2ccccc2)[nH]1
111%: nuclei count [3]
435: cell count [1]
106%: nuclei count [2]
inactive: inhibition [1] 3.1% | inhibition of aggregation [2] -18.2% | inhibition [3] -67.7% | fluorescence slope [4] -0.379 | NADPH fluorescence slope [5] -1.8e-05 | slope [6] 0.00454 | outcome [7] | inhibition [8] 17.9% | inhibition [9] 21.3%

Cc1ccc(C(O)c2nc3ccccc3n2C(C)C)cc1 (stereo unspecified)
304: cell count [1]
86.7%: nuclei count [3]
91.7%: nuclei count [2]
inactive: inhibition [1] -3.7% | inhibition of aggregation [2] 11% | inhibition [3] 28.8% | fluorescence slope [4] -0.418 | NADPH fluorescence slope [5] -1.7e-05 | slope [6] 0.00388 | outcome [7] | inhibition [8] 20% | inhibition [9] 11.8%

Cc1ccc2c(c1)CCCN2C(=O)c1ccc2c(c1)OCO2
inactive: inhibition [1] -0.6% | inhibition of aggregation [2] -0.1% | inhibition [3] -117% | fluorescence slope [4] -0.457 | NADPH fluorescence slope [5] -5.1e-05 | slope [6] 0.00431 | outcome [7] | inhibition [8] 4.95% | inhibition [9] 4.76%
328: cell count [1]
99.3%: nuclei count [2]
118%: nuclei count [3]

COC(=O)CCn1nnc(-c2ccc(C)cc2)n1
390: cell count [1]
110%: nuclei count [2]
108%: nuclei count [3]
inactive: inhibition [1] 7.6% | inhibition of aggregation [2] -4.9% | inhibition [3] -24.9% | fluorescence slope [4] -0.341 | NADPH fluorescence slope [5] -4.2e-06 | slope [6] 0.00816 | outcome [7] | inhibition [8] 21.3% | inhibition [9] 24.4%

Cc1cc(C)cc(N2C(=O)C3C4C=CC(C4)C3C2=O)c1 (stereo unspecified)
99.1%: nuclei count [3]
98.2%: nuclei count [2]
643: cell count [1]
inactive: inhibition [1] -4.8% | inhibition of aggregation [2] -4.9% | inhibition [3] 28% | fluorescence slope [4] -0.451 | NADPH fluorescence slope [5] -4.1e-05 | slope [6] 0.00599 | outcome [7] | inhibition [8] 13.3% | inhibition [9] 14.4%

CCCCCCn1c(CN2CCN(Cc3ccccc3)CC2)nc2c1c(=O)n(C)c(=O)n2C
84.1%: nuclei count [2]
inactive: inhibition [1] -15.1% | inhibition of aggregation [2] 9.8% | inhibition [3] 24.2% | fluorescence slope [4] -0.43 | NADPH fluorescence slope [5] -5.6e-05 | slope [6] 0.00491 | outcome [7] | inhibition [8] 23% | inhibition [9] 17.3%
255: cell count [1]
64%: nuclei count [3]

Cc1cccc(C)c1NC(=O)COC(=O)c1nonc1N
429: cell count [1]
99.3%: nuclei count [2]
inactive: inhibition [1] -1.3% | inhibition of aggregation [2] 3.6% | inhibition [3] 32.7% | fluorescence slope [4] -0.34 | NADPH fluorescence slope [5] -6.4e-05 | slope [6] 0.0052 | outcome [7] | inhibition [8] 4.72% | inhibition [9] 2%
87.2%: nuclei count [3]

CC(N)C12CC3CC(C1)CC(C(C)N)(C3)C2 (stereo unspecified)
103%: nuclei count [3]
inactive: inhibition [1] 3% | inhibition of aggregation [2] -16.2% | inhibition [3] -14.3% | fluorescence slope [4] -0.38 | NADPH fluorescence slope [5] -6.5e-05 | slope [6] 0.00438 | outcome [7] | inhibition [8] 13.4% | inhibition [9] 13.6%
102%: nuclei count [2]
394: cell count [1]

O=C(Cn1c(=O)oc2ccccc21)N1CCN(c2ccccc2)CC1
99.1%: nuclei count [2]
114%: nuclei count [3]
inactive: inhibition [1] 2.6% | inhibition of aggregation [2] 10% | inhibition [3] -10.5% | fluorescence slope [4] -0.407 | NADPH fluorescence slope [5] -4.3e-05 | slope [6] 0.00535 | outcome [7] | inhibition [8] 8.94% | inhibition [9] 14.4%
421: cell count [1]

CN(CC(=O)Nc1cccnc1)S(=O)(=O)c1cc(Cl)ccc1Cl
448: cell count [1]
inactive: inhibition [1] 12.5% | inhibition of aggregation [2] -7.7% | inhibition [3] -44.8% | fluorescence slope [4] -0.468 | NADPH fluorescence slope [5] -1.6e-06 | slope [6] 0.00566 | outcome [7] | inhibition [8] -8.87% | inhibition [9] -13.1%
101%: nuclei count [2]
98.2%: nuclei count [3]

O=C(c1cnn2c(C(F)F)cc(-c3ccccc3)nc12)N1CCN2CCCC2C1 (stereo unspecified)
inactive: inhibition [1] -3.7% | inhibition of aggregation [2] 13% | inhibition [3] -87.1% | fluorescence slope [4] -0.251 | NADPH fluorescence slope [5] -1.6e-05 | slope [6] 0.00468 | outcome [7] | inhibition [8] 15.8% | inhibition [9] 32.7%
100%: nuclei count [2]
223: cell count [1]
129%: nuclei count [3]

COCCn1c(Sc2nc(C)cs2)nc2c1c(=O)[nH]c(=O)n2C
78.1%: nuclei count [3]
422: cell count [1]
inactive: inhibition [1] 5% | inhibition of aggregation [2] -38.9% | inhibition [3] -78.3% | fluorescence slope [4] -0.475 | NADPH fluorescence slope [5] -1.5e-05 | slope [6] 0.00482 | outcome [7] | inhibition [8] 17.1% | inhibition [9] 11.3%
105%: nuclei count [2]
